From PMC10149104 (Journal of medicinal chemistry, 2023)

How the values were obtained:
recombinant human PEPD = target: T1, recombinant human PEPD (Homo sapiens, UniProt P12955); test: Inhibition of recombinant PEPD, alanine release assay; type: biochemical
T1 sequence (P12955 1-493): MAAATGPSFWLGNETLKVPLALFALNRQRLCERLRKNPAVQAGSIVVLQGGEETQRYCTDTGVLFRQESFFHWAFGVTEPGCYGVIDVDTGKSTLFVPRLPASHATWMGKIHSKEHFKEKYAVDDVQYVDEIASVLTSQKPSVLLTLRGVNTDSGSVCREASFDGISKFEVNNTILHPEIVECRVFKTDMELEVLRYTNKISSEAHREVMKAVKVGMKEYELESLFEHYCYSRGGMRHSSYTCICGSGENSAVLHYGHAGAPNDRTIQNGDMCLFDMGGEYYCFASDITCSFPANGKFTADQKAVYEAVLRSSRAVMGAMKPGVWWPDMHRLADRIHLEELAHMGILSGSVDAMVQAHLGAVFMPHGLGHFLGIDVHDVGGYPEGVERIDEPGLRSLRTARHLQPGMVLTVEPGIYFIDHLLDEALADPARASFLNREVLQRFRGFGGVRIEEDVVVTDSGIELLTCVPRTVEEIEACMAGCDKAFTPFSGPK

recombinant XPNPEP1 = recombinant XPNPEP1 (Homo sapiens, UniProt Q9NQW7); test: Inhibition of recombinant XPNPEP1, H-Lys; type: biochemical; conditions: recombinant XPNPEP1
[1] = Stability in cell culture supernatants; type: in vitro ADME
How it was run: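 Test compounds are incubated in conditioned medium collected from MV4;11 cultures for 24 h at 37 °C. Intact compound and the free acid product are then quantified by LC/MS, with species identified by retention time. Values are means ± SEM of three biological replicates.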

MV4;11 cells = test: PI uptake in MV4; type: cell-based, human; conditions: 6.25 μM; WT, CASP1^−/−, CARD8^−/− cells
How it was run: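 MV4;11 cells (WT, CASP1−/− or CARD8−/−) were plated at 2 × 10^4 cells/well in 384-well format in RPMI and treated with test compound (6.25 μM) for 6 h before PI uptake monitoring. PI was added at 10 μM final. Fluorescence (Ex/Em 535/617 nm) was read every 5 min at 37 °C, baseline-corrected to DMSO vehicle and normalised to maximum response.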

OCI-AML2 cells = test: CTG cell viability in WT and CARD8^−/− OCI-AML2 cells; type: cell-based, human; conditions: 24 h
How it was run: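 Test compound was added by pintool at various concentrations to OCI-AML2 cells (WT or CARD8−/−) plated at 2000 cells/well in 384-well format, in RPMI 1640 with L-glutamine and 10% FBS. Cells were incubated for 24 h at 37 °C in 5% CO2. CellTiter-Glo was then added, plates were shaken for 2 min and held at 25 °C for 10 min, and luminescence was read.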

[2] = test system: MV4;11, OCI-AML2, and THP-1 cells; test: LDH release and GSDMD cleavage immunoblot in WT and CARD8^−/− cells; type: cell-based, human; conditions: 20 μM, 24 h, but not CARD8^−/−
human resting T cells = test: GSDMD cleavage in human resting T cells; type: cell-based; conditions: 20 μM, 24 h
How it was run: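 Primary human T cells (>90% purity by flow cytometry) are thawed in RPMI-1640 with 10% FBS and cultured with 30 U/mL IL-2. Cells receive test compound for 24 h, then are washed twice in PBS and lysed by sonication. Protein is normalized before SDS-PAGE, and blots are probed with an anti-GSDMD rabbit polyclonal and imaged by infrared fluorescence.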

THP-1 cells = test: LDH release and GSDMD cleavage in knockout THP-1 cells; type: cell-based, human; conditions: 20 μM, 24 h
[3] = target: CARD8-DPP9 ternary complex in HEK 293T^CASP1+GSDMD cells (Homo sapiens, UniProt Q86TI2); test: dTAG-based CARD8-DPP9 ternary complex disruption assay; type: cell-based; conditions: dTAG-13 500 nM; VbP 10 μM, CQ31 20 μM, CQ80 20 μM, VP-OMe 1 mM; 6 h; LDH release
[4] = test system: DOX-inducible CARD8 E274R mutant THP-1 cells; test: CARD8 E274R mutant NT degradation assay in CARD8^−/− THP-1 cells; type: cell-based, human; conditions: DOX 100 ng/mL 16 h; VbP 10 μM, CQ31/CQ80 20 μM, VP-OMe 1 mM, MeBs 10 μM; 6 h
How it was run: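 Parental CARD8-knockout THP-1 cells carry a stably integrated doxycycline-inducible CARD8 E274R construct. Cells are grown in RPMI 1640 with L-glutamine and 10% FBS at 37 °C in 5% CO2. They are induced with or without DOX (100 ng/mL, 16 h), then exposed to test compounds for 6 h.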

[5] = after 24 h; cited from earlier work

CARD8-DPP9 ternary complex in HEK 293T^CASP1+GSDMD cells, sequence (Q86TI2 whole entry, one chain of several): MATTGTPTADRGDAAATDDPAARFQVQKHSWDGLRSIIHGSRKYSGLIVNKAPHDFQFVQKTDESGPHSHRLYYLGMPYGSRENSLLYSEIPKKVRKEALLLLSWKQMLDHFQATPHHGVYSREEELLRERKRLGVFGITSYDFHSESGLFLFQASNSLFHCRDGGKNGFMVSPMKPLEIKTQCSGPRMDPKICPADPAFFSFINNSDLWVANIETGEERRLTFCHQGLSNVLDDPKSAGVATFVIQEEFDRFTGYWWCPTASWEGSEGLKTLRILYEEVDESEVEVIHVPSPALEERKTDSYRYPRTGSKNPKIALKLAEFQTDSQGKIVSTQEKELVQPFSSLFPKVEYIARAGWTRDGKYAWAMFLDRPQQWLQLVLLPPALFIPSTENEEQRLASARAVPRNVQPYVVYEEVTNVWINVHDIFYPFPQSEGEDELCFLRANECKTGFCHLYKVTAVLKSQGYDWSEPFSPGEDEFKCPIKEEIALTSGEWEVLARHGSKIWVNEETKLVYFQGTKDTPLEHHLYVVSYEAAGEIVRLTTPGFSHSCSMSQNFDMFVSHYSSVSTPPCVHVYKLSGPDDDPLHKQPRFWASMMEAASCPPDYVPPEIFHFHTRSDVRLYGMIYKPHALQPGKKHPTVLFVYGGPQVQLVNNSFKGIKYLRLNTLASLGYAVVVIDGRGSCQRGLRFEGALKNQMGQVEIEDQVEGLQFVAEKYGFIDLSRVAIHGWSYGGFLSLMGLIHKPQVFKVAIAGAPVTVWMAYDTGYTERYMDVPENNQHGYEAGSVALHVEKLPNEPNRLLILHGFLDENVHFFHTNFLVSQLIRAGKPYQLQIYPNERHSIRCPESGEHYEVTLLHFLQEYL
recombinant XPNPEP1, sequence (Q9NQW7 whole entry): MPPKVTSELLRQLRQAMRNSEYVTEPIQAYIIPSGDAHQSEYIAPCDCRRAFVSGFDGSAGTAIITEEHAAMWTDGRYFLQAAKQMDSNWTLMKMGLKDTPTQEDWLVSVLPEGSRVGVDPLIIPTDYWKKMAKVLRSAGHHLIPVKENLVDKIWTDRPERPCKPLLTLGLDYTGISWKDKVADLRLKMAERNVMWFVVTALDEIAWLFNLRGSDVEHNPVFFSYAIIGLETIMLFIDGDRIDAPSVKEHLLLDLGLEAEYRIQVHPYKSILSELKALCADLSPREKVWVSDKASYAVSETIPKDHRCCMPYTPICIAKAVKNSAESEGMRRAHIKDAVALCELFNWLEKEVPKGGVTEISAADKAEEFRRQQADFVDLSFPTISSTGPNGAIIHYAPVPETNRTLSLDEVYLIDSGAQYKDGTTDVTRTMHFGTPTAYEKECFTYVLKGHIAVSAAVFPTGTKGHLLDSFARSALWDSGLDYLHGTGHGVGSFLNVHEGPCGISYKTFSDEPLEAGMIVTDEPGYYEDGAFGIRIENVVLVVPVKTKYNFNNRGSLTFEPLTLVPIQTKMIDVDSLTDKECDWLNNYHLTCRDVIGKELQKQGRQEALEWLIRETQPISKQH

COC(=O)[C@@H]1CCCN1C(=O)[C@@H](O)[C@H](N)CC(C)C [CQ31]
PEPD inhibition (in words) (recombinant human PEPD): inhibited PEPD and XPNPEP1 similarly | XPNPEP1 inhibition (in words) (recombinant XPNPEP1): inhibited PEPD and XPNPEP1 similarly | Time to conversion to CQ04 [1]: ≤ 30 min | PI uptake in MV4;11 cells (MV4;11 cells): induced PI uptake in WT but not CASP1^−/− or CARD8^−/− | Cell death in OCI-AML2 cells (OCI-AML2 cells): induced cell death in WT but not CARD8^−/− | LDH release and GSDMD cleavage [2]: induced lactate dehydrogenase (LDH) release and GSDMD cleavage | GSDMD cleavage in human resting T cells (human resting T cells): induced GSDMD cleavage | Sensitivity of PEPD and XPNPEP1 single knockout THP-1 cells (THP-1 cells): sensitive | Sensitivity of PEPD/XPNPEP1 double knockout THP-1 cells (THP-1 cells): completely resistant | Pyroptosis in DPP8/9^−/− THP-1 cells (THP-1 cells; LDH release and GSDMD cleavage): neither CQ80 nor CQ31 induced any additional pyroptosis | Pyroptosis after dTAG-13 treatment (ternary complex destabilization) [3]: induce more pyroptosis after dTAG-13 treatment | Additional cell death in CARD8 E274R assay (NT degradation) [4]: do not trigger as much degradation as MeBs | De-esterification to CQ04 in cell culture [5]: completely de-esterified
